Data from ChEMBL document CHEMBL1154417, “In vitro antiviral activity of the novel, tyrosyl-based human immunodeficiency virus (HIV) type 1 protease inhibitor brecanavir (GW640385) in combination with other antiretrovirals and against a panel of protease inhibitor-resistant HIV” (Antimicrob Agents Chemother, 2007).
Active and inactive are the calls of the source. No cut-off for these calls is given here.

What was measured:
[1] = test system: Human immunodeficiency virus 1; assay: Antiviral activity against HIV1 NL4-3; type: functional, organism-based; conditions: Human immunodeficiency virus 1, NL4-3
Protease [2] = molecular target: T1, Protease (Human immunodeficiency virus 1, UniProt Q9YQ12); assay: Inhibition of HIV1 protease by fluorescent peptide substrate based assay
T1 sequence (Q9YQ12 whole entry): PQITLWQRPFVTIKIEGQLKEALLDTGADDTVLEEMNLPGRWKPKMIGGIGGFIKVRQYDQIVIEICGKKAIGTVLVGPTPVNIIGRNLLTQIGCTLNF
How it was run: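 HIV-1 protease Ki from a continuous fluorescence activity assay using a fluorescent peptide substrate. Alternatively, Ki was calculated from the association and dissociation rate constants of the enzyme-inhibitor complex.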

[3] = test system: Human immunodeficiency virus 1; assay: Antiviral activity against HIV1 BaL in human PBMC assessed as blockade of reverse transcriptase activity; type: functional, organism-based; conditions: Human immunodeficiency virus 1, BaL
How it was run: (§1)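 PHA-stimulated PBMCs, 8 × 10^6 cells/ml in RPMI with 20% FBS and 10% IL-2, preincubated 1 h at 37°C with compound serially diluted fourfold. Then infected with virus premixed with compound (IIIB for line 2, Ba-L for line 3). After 7 days, RT activity measured in supernatant. EC50 from mean percent inhibition; n = 3 for IIIB, 8 for Ba-L.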

[4] = test system: Human immunodeficiency virus 1; assay: Ratio of EC50 for HIV1 drug resistant mutant isolates from protease inhibitor treated HIV patient to EC50 for drug sensitive HIV1 NL4-3; type: functional
How it was run: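 Recombinant virus assay with clinical isolates from PI-experienced patients (94 isolates). Fold change is the EC50 against each isolate over the EC50 against reference wild-type HIV-1 NL4-3.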

Protease [5] = molecular target: T1, Protease; assay: Inhibition of HIV1 protease
How it was run: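 Ki derived either from a continuous fluorescence activity assay of HIV-1 protease or from the ratio of the dissociation first-order rate constant to the bimolecular association rate constant for enzyme–inhibitor binding.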

[6] = test system: Human immunodeficiency virus 1; assay: Antiviral activity against HIV1 drug resistant mutant isolates from protease inhibitor treated HIV patient; type: functional, organism-based
[7] = test system: Human immunodeficiency virus 1; assay: Antiviral activity against HIV1 HXB2 in human MT4 cells assessed as inhibition of viral-induced viral cytopathic effect in presence of 10% fetal bovine serum and 20% human serum by MTS assay; type: functional, organism-based; conditions: Human immunodeficiency virus 1, HXB2, MT4
How it was run: (§2)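 MT-4 cells batch-infected with HIV-1 HXB2 at MOI 0.0001 for 1 h at 37°C. Cells then plated at 4 × 10^4 per well onto serially diluted compound in medium containing 10% or 40% FBS, or 10–40% human serum. After 5 days, EC50 from MTS viability.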

[8] = test system: Human immunodeficiency virus 1; assay: Antiviral activity against HIV1 HXB2 in human MT4 cells assessed as inhibition of viral-induced viral cytopathic effect in presence of 40% fetal bovine serum by MTS assay; type: functional, organism-based; conditions: Human immunodeficiency virus 1, HXB2, MT4; how it was run: as §2
[9] = test system: Human immunodeficiency virus 1; assay: Antiviral activity against HIV1 HXB2 in human MT4 cells assessed as inhibition of viral-induced viral cytopathic effect in presence of 10% fetal bovine serum and 30% human serum by MTS assay; type: functional, organism-based; conditions: Human immunodeficiency virus 1, HXB2, MT4; how it was run: as §2
[10] = test system: Human immunodeficiency virus 1; assay: Antiviral activity against HIV1 HXB2 in human MT4 cells assessed as inhibition of viral-induced viral cytopathic effect in presence of 10% fetal bovine serum by MTS assay; type: functional, organism-based; conditions: Human immunodeficiency virus 1, HXB2, MT4; how it was run: as §2
[11] = test system: Human immunodeficiency virus 1; assay: Antiviral activity against HIV1 HXB2 in human MT4 cells assessed as inhibition of viral-induced viral cytopathic effect in presence of 10% fetal bovine serum and 40% human serum by MTS assay; type: functional, organism-based; conditions: Human immunodeficiency virus 1, HXB2, MT4; how it was run: as §2
[12] = test system: Human immunodeficiency virus 1; assay: Antiviral activity against HIV1 HXB2 in human MT4 cells assessed as inhibition of viral-induced viral cytopathic effect in presence of 10% fetal bovine serum and 10% human serum by MTS assay; type: functional, organism-based; conditions: Human immunodeficiency virus 1, HXB2, MT4; how it was run: as §2
[13] = test system: Human immunodeficiency virus 1; assay: Ratio of EC50 for HIV1 HXB2 in presence of 30% human serum to EC50 for HIV1 HXB2 in presence of 10% fetal bovine serum; type: functional; how it was run: as §2
[14] = test system: Human immunodeficiency virus 1; assay: Ratio of EC50 for HIV1 HXB2 in presence of 20% human serum to EC50 for HIV1 HXB2 in presence of 10% fetal bovine serum; type: functional; how it was run: as §2
[15] = test system: Human immunodeficiency virus 1; assay: Ratio of EC50 for HIV1 HXB2 in presence of 40% human serum to EC50 for HIV1 HXB2 in presence of 10% fetal bovine serum; type: functional; how it was run: as §2
[16] = test system: Human immunodeficiency virus 1; assay: Ratio of EC50 for HIV1 HXB2 in presence of 10% human serum to EC50 for HIV1 HXB2 in presence of 10% fetal bovine serum; type: functional; how it was run: as §2
[17] = Cytotoxicity against human IM9 cells; type: cell-based, IM-9; conditions: read-out: CCIC50
How it was run: (§3)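 Uninfected B- and T-cell lines were exposed to serially diluted compound up to a highest concentration of 25 μM. The cell culture 50% inhibitory concentration (CCIC50) was determined.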

[18] = Cytotoxicity against human MT4 cells; type: cell-based; conditions: read-out: CCIC50
How it was run: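 Mock-infected MT-4 cells run in parallel with the HIV-1 IIIB antiviral assay, in RPMI 1640 with FBS, IL-2 and gentamicin. Incubated 5 days at 37°C, 5% CO2, then MTS viability read at OD 492 nm. Highest concentration tested 25 μM. Reported as CCIC50.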

[19] = test system: Human immunodeficiency virus 1; assay: Ratio of EC50 for HIV1 HXB2 in presence of 40 mg/ml HSA and 1 mg/ml alpha1-acid glycoprotein to EC50 for HIV1 HXB2; type: functional
How it was run: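 Same MT-4/HXB2 batch-infection format (MOI 0.0001, 1 h, 4 × 10^4 cells/well, 5-day MTS read-out), run with 40 mg/ml human serum albumin plus 1 mg/ml α1-acid glycoprotein.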

[20] = test system: Human immunodeficiency virus 1; assay: Antiviral activity against HIV1 HXB2 in human HeLa cells by HeLa-CD4 MAGI assay; type: functional, organism-based; conditions: Human immunodeficiency virus 1, HXB2, HeLa
How it was run: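 HeLa-CD4-LTR-β-gal cells kept in DMEM with 10% FBS and infected with HIV-1 HXB2 in a single-round assay. Read-out is β-galactosidase activity; n = 2; tested up to about 50 μM, the solubility limit.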

[21] = test system: Human immunodeficiency virus 1; assay: Antiviral activity against HIV1 HXB2 in human HeLa cells up to 50 uM by HeLa-CD4 MAGI assay; type: functional, organism-based
How it was run: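 HeLa-CD4-LTR-β-gal cells grown in DMEM with 10% FBS and infected with HIV-1 HXB2 for a single round of infection. Read-out is β-galactosidase activity. Tested up to the solubility limit (about 50 μM). EC50 from 2 determinations.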

[22] = test system: Human immunodeficiency virus 1; assay: Antiviral activity against HIV1 3B in human PBMC assessed as blockade of reverse transcriptase activity; type: functional, organism-based; conditions: Human immunodeficiency virus 1, 3B; how it was run: as §1
[23] = Protein binding in human plasma; type: ADME, cell-free; conditions: read-out: PPB (converted)
[24] = test system: Human immunodeficiency virus 1; assay: Antiviral activity against HIV1 HXB2 in human MT4 cells assessed as inhibition of viral-induced viral cytopathic effect by MTS assay; type: functional, organism-based; conditions: Human immunodeficiency virus 1, HXB2, MT4; how it was run: as §2
[25] = test system: Human immunodeficiency virus 1; assay: Ratio of EC50 for HIV1 HXB2 in presence of 40% fetal bovine serum to EC50 for HIV1 HXB2 in presence of 10% fetal bovine serum; type: functional; how it was run: as §2
[26] = Cytotoxicity against human U937 cells; type: cell-based, U-937
[27] = Cytotoxicity against human MOLT4 cells; type: cell-based, MOLT-4; conditions: read-out: CCIC50; how it was run: as §3
[28] = test system: Human immunodeficiency virus 1; assay: Antiviral activity against HIV1 3B in human MT4 cells assessed as inhibition of viral-induced viral cytopathic effect by MTS assay; type: functional, organism-based; conditions: Human immunodeficiency virus 1, 3B
How it was run: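 MT-4 cells in RPMI 1640 with 20% FBS, 20% IL-2 and gentamicin, 5 × 10^5 cells/ml, infected with HIV-1 IIIB at 100 TCID50 per well for 1 h at 37°C. Cells diluted sixfold onto serially diluted compound and incubated 5 days. Cytopathic effect read by MTS staining at OD 492 nm. EC50 by Hill-equation curve fit; n = 8.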

[29] = Selectivity index, ratio of CCIC50 for human MT4 cells to IC50 for HIV1 3B; type: functional

SMILES | EC50 [1] [nM] | EC50 [3] [nM] | Ratio EC50 [4] | EC50 [6] [nM] | EC50 [7] [nM] | EC50 [9] [nM] | EC50 [10] [nM] | EC50 [11] [nM] | EC50 [12] [nM] | further results
CC(C)CN(C[C@@H](O)[C@H](Cc1ccccc1)NC(=O)O[C@H]1CCOC1)S(=O)(=O)c1ccc(N)cc1 | 15.3 | 57 | 13.7 | 190 | – | – | – | – | – | Ki (Protease [2]): 0.057 nM; Ki (Protease [5]): 0.036 nM
CC(C)CN(C[C@@H](O)[C@H](Cc1ccccc1)NC(=O)O[C@H]1CO[C@H]2OCC[C@H]21)S(=O)(=O)c1ccc(N)cc1 | 0.78 | 2.8 | – | 4.6 | 15 | 19 | 5.6 | 22 | 11 | EC50 [8]: 11 nM
CCC[C@@]1(CCc2ccccc2)CC(O)=C([C@H](CC)c2cccc(NS(=O)(=O)c3ccc(C(F)(F)F)cn3)c2)C(=O)O1 | 76.2 | 304 | 2.4 | 190 | 507 | 580 | 40.9 | 660 | 310 | Ki (Protease [2]): 0.008 nM; Ratio EC50 [13]: 14.1; Ratio EC50 [14]: 12.4; Ratio EC50 [15]: 16; Ratio EC50 [16]: 7.7
CC(C)(C)NC(=O)[C@@H]1CN(Cc2cccnc2)CCN1C[C@@H](O)C[C@@H](Cc1ccccc1)C(=O)N[C@H]1c2ccccc2C[C@H]1O.O | 9.8 | – | 26 | 220 | – | – | – | – | – | –
Cc1c(O)cccc1C(=O)N[C@@H](CSc1ccccc1)[C@H](O)CN1C[C@H]2CCCC[C@H]2C[C@H]1C(=O)NC(C)(C)C | – | 36 | – | – | – | – | – | – | – | –
COC(=O)N[C@H](C(=O)N[C@@H](Cc1ccccc1)[C@@H](O)CN(Cc1ccc(-c2ccccn2)cc1)NC(=O)[C@@H](NC(=O)OC)C(C)(C)C)C(C)(C)C [ATAZANAVIR] | 1.7 | 4.4 | 26 | 47 | – | – | – | – | – | –
Cc1nc(COc2ccc(C[C@H](NC(=O)O[C@H]3CO[C@H]4OCC[C@H]43)[C@H](O)CN(CC(C)C)S(=O)(=O)c3ccc4c(c3)OCO4)cc2)cs1 [BRECANAVIR] | 0.18 | 0.42 | 6.6 | 0.88 | 2.2 | 2.6 | 0.7 | 3.8 | 1.4 | CC50 [17]: > 25000 nM; CC50 [18]: > 25000 nM; Ratio EC50 [19]: 8.2; EC50 [20]: > 90000 nM; Activity [21]: inactive; EC50 [8]: 1.1 nM; EC50 [22]: 0.2 nM; fraction unbound [23]: 0.02; Ratio EC50 [13]: 3.6; EC50 [24]: 0.53 nM; Ratio EC50 [25]: 1.6; CC50 [26]: > 25000 nM; CC50 [27]: > 25000 nM; Ratio EC50 [14]: 2.2; EC50 [28]: 0.44 nM; Ratio EC50 [15]: 5.2; Ratio EC50 [16]: 1.9; Ratio [29]: >55000
Cc1cccc(C)c1OCC(=O)N[C@@H](Cc1ccccc1)[C@@H](O)C[C@H](Cc1ccccc1)NC(=O)[C@H](C(C)C)N1CCCNC1=O [LOPINAVIR] | 4.4 | – | 43 | 230 | – | – | – | – | – | –
